Reference: ChEMBL document CHEMBL1145162, “6-aryl-8H-indeno[1,2-d]thiazol-2-ylamines: A1 adenosine receptor agonist allosteric enhancers having improved potency” (J Med Chem, 2005)

Columns and labels:
Adenosine receptor A1 = target: T1, Adenosine receptor A1 (Homo sapiens, UniProt P30542); assay: Antagonist activity against adenosine A1 receptor; assay type: functional; set-up: concentration or dose not given beside the values
T1 sequence (P30542 whole entry): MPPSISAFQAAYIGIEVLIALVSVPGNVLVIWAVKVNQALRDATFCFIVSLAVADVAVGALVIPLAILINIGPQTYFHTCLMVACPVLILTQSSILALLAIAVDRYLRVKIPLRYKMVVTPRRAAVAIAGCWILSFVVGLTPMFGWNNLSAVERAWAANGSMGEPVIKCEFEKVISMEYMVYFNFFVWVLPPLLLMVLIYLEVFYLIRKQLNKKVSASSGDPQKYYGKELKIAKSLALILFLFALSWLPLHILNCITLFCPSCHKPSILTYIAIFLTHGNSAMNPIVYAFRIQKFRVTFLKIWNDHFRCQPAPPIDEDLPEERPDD
Procedure, shortened: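 Equilibrium binding on CHO-K1 hA1AR membranes (15 μg) in 10 mM HEPES pH 7.4, 1 mM EDTA, 1 U/mL adenosine deaminase, 4 nM [3H]CPX. Mixed with an equal volume of 200 μM enhancer in HEPES–10% DMSO; 200 μM NECA for nonspecific binding. Incubated 3 h at room temperature, then filtered.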

[1] = target: T2, Adenosine receptor A1 (Homo sapiens) (UniProt P30542); assay: In vitro allosteric enhancer (AE) activity for adenosine A1 receptor at 50 uM
T2 sequence (whole entry): T1 sequence (P30542 whole entry)
Procedure, shortened: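 Single-point screen on membranes from CHO-K1 cells stably expressing hA1AR. Candidate enhancer was added at 50 μM final for 5 min. Dissociation was then started with 8-cyclopentyltheophylline plus GTPγS and run 10 min. Score = % specific agonist binding remaining; two to three assays, each in triplicate.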

[2] = target: T3, Adenosine receptor A3 (Homo sapiens) (UniProt P0DMS8); assay: In vitro allosteric enhancer (AE) activity for adenosine A3 receptor at 50 uM
T3 sequence (whole entry): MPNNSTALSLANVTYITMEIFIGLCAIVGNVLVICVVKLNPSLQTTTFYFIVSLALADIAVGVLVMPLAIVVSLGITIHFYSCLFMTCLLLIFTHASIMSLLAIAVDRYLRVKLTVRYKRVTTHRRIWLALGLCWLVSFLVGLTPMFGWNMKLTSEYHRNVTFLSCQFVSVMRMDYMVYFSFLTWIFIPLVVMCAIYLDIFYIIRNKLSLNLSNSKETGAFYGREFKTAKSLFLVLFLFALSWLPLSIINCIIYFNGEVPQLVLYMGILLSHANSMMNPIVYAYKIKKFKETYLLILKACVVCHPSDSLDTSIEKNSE

[3] = target: Adenosine receptor A2a (Homo sapiens) (UniProt P29274); assay: In vitro allosteric enhancer (AE) activity for adenosine A2A receptor at 50 uM
[4] = target: T2, Adenosine receptor A1 (Homo sapiens); assay: Allosteric enhancer activity against adenosine A1 receptor
[5] = target: T2, Adenosine receptor A1 (Homo sapiens); assay: In vitro allosteric enhancer (AE) activity for adenosine A1 receptor maximal score from curve fitting

Adenosine receptor A2a (Homo sapiens), sequence (P29274 whole entry): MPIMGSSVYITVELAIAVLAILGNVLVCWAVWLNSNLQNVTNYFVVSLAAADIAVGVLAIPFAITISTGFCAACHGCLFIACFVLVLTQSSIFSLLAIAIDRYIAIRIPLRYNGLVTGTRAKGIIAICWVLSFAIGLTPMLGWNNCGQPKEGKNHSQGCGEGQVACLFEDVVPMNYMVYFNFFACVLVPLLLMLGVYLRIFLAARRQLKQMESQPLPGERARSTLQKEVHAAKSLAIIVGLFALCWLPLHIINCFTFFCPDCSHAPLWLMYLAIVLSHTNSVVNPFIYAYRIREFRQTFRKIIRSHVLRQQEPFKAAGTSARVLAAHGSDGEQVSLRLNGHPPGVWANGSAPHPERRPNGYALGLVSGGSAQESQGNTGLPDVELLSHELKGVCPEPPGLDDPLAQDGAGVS

SMILES	Inhibition (Adenosine receptor A1) [%]	Alloste ic enhan er (AE) [1] [%]	Alloste ic enhan er (AE) [2] [%]	Alloste ic enhan er (AE) [3] [%]	EC50 [4] [µM]	Allosteric enhancer (AE) [5] [%]
Nc1nc2c(s1)Cc1cc(-c3ccccc3[N+](=O)[O-])ccc1-2	8.3	40.1	0	0	6.3	49.7
COc1ccc2cc(-c3ccc4c(c3)Cc3sc(N)nc3-4)ccc2c1	–	24.4	0	0	–	–
Cc1ccc(-c2ccc3c(c2)Cc2sc(N)nc2-3)cc1C	30.1	52	0	0	> 10	–
COc1ccc(-c2ccc3c(c2)Cc2sc(N)nc2-3)c(OC)c1OC	18	64.5	0	0.3	> 10	–
Nc1nc2c(s1)Cc1cc(-c3cccc([N+](=O)[O-])c3)ccc1-2	8.3	13	0	0	> 10	–
Nc1nc2c(s1)Cc1cc(-c3ccc(C(F)(F)F)cc3)ccc1-2	> 10	8.9	0	0	> 10	–
Nc1nc2c(s1)Cc1cc(-c3ccccc3Cl)ccc1-2	> 10	36.7	0	0	> 10	–
Nc1nc2c(s1)Cc1cc(-c3ccccc3)ccc1-2	> 10	8.2	1.6	0	> 10	–
Nc1nc2c(s1)Cc1cc(-c3cccc(Cl)c3)ccc1-2	> 10	22.7	1	0	> 10	–
Nc1nc2c(s1)Cc1cc(-c3ccsc3)ccc1-2	–	68.8	3.8	0	–	–
Cc1ccccc1-c1ccc2c(c1)Cc1sc(N)nc1-2	34.4	36.6	0	0	> 10	–
Nc1nc2c(s1)Cc1cc(-c3ccc(Cl)c(Cl)c3)ccc1-2	8	45.3	0	0	> 10	22.6
Nc1nc2c(s1)Cc1cc(-c3cccc(F)c3)ccc1-2	> 10	42.8	3.6	0	> 10	–
Nc1nc2c(s1)Cc1cc(-c3ccc(F)cc3)ccc1-2	> 10	54.4	11.8	0	> 10	–
Cc1cc(C)cc(-c2ccc3c(c2)Cc2sc(N)nc2-3)c1	> 8.7	10.5	0	0	> 10	–
COc1ccc(-c2ccc3c(c2)Cc2sc(N)nc2-3)c(OC)c1	16	73	1.9	0	> 10	–
Nc1nc2c(s1)Cc1cc(-c3ccc4ccccc4c3)ccc1-2	> 4.2	38.6	4.5	0	> 10	–
Nc1nc2c(s1)Cc1cc(-c3cccc(O)c3)ccc1-2	36.7	10	1	0	> 10	–
Nc1nc2c(s1)Cc1cc(-c3ccc(O)cc3)ccc1-2	36.7	4	1	0	> 10	–
Nc1nc2c(s1)Cc1cc(-c3cccs3)ccc1-2	–	32	1.8	0	–	–
Cc1ccc(C)c(-c2ccc3c(c2)Cc2sc(N)nc2-3)c1	> 10	47.7	0	0	7.3	51
Nc1nc2c(s1)Cc1cc(-c3cccc4ccccc34)ccc1-2	> 13	61.2	4.2	0	3	65.6
Nc1nc2c(s1)Cc1cc(-c3cc4ccccc4o3)ccc1-2	–	51	11.9	0.8	–	–
Nc1nc2c(s1)Cc1cc(-c3cccc(C(F)(F)F)c3)ccc1-2	> 10	15.8	0	0	> 10	–
Cc1sc(N)c(C(=O)c2cccc(C(F)(F)F)c2)c1C	–	20	5	0	> 10	–
COc1cccc(-c2ccc3c(c2)Cc2sc(N)nc2-3)c1	19.3	64	1.8	0	> 10	–
COc1ccccc1-c1ccc2c(c1)Cc1sc(N)nc1-2	43.5	38	1	0	> 10	–
Nc1nc2c(s1)Cc1cc(-c3ccccc3C(F)(F)F)ccc1-2	> 10	50.1	6.6	0	5.1	57
COc1cc(-c2ccc3c(c2)Cc2sc(N)nc2-3)cc(OC)c1OC	11.8	23.3	0.8	0	> 10	–
Nc1nc2c(s1)Cc1cc(-c3ccccc3F)ccc1-2	13.2	4.9	3.6	0	> 10	–
